Assay outcomes deposited in PubChem BioAssay by The Scripps Research Institute Molecular Screening Center.
Sampled rows, rich in hits. Any-hit rate of the full collection: about 2%.
UHRF1 MBD2 ctr: UHRF1 methyl-DNA binding inhibition; 0.75% of 370,000 active; Q96T88; AID 687016; UHRF1 binding to methylated oligo, TR-FRET; inhibition, % at 4.4 µM; in the data active = inhibition above about 21%;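 note: UHRF1 SRA domain binding a hemimethylated CpG hairpin DNA probe; 0% = median of test compound wells and 100% = reference inhibitor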
ARFGAP1 inh: inhibits rat ARF GTPase activating protein 1. Arfgap1-stimulated ARF1 GTP hydrolysis, GDP FP detection. Q62848. inhibition, % at 16.5 µM. 0.26% of 360,000 active;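 active = inhibition above a per-plate limit, mean inhibition of low control wells plus 3 SD, cut at about 25% in these data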;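 note: 0% = DMSO wells with enzyme and 100% = wells lacking Arfgap1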
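Assay system: Rat Arfgap1 GAP domain (His6, aa 1-136), purified enzyme | Buffer or medium: HEPES 25 mM pH 7.5, NaCl 150 mM, MgCl2, DTT | Schedule: GTP hydrolysis reaction 2 h at 25 °C | Signal: FP of antibody-bound GDP Alexa 633 tracer, ex 620/em 688 nm | Measure: Percent inhibition of Arfgap1-stimulated GTP hydrolysis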
TDP2 inh: TDP2 (human) inhibition, absorbance primary screen; inhibition, % at 12.8 µM; 0.34% of 370,000 active; recombinant TDP2, T5PNP hydrolysis, p-nitrophenol absorbance 415 nm;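 active = inhibition above the mean of all tested compounds plus 3 SD, set per campaign, cut at about 25% in these data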;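 note: 0% = DMSO with enzyme and 100% = buffer with substrate but no TDP2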
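Read-out basis: percent inhibition. System: recombinant human TDP2. Buffer or medium: Mg2+-containing Tris-HCl buffer, pH 7.5. Repeats: single replicate. Timing: reaction 2 h, 37 °C. Benchmarks: high control without enzyme, low control DMSO plus TDP2. Probe or stimulus: 5 mM T5PNP. Doses: 12.8 µM only. Measured by: epi absorbance of p-nitrophenol freed from T5PNP by hydrolysis.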
MBD2 DNA inh: MBD2-methylated oligo binding inhibition. Q9UBB5. inhibition, % at 4.4 µM. 0.31% of 370,000 active. TR-FRET, MBD2 binding to methylated oligonucleotide. AID 686964; in the data active = inhibition above about 13%
ASAP1 GAP inh: blocks human ASAP1-stimulated Arf1 GTP hydrolysis. 0.19% of 360,000 active. inhibition, % at 16.5 µM. GDP FP detection. Q9ULH1; in the data active = inhibition above about 25%;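 note: 0% = vehicle with enzyme and substrate and 100% = no enzyme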
Target sequence (Q9ULH1 325-724 limits assumed): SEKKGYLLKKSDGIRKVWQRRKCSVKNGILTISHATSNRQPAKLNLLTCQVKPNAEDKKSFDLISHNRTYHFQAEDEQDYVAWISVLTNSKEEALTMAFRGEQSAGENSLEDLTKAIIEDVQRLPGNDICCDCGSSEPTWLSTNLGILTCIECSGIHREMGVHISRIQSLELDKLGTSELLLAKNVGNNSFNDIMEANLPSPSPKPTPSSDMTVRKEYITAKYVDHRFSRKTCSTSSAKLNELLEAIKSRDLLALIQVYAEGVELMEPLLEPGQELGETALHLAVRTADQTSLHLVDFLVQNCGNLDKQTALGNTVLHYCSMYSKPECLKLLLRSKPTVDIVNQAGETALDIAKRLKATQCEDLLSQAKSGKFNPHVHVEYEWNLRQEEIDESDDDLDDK
LEDGF integ inh: blocks HIV-1 LEDGF/p75-dependent DNA integration | TR-FRET IN-LEDGF/p75 DNA integration, Eu/Cy5 | inhibition, % at 3.7 µM | 0.64% of 370,000 active;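 active = inhibition above the screen-wide mean plus 3 SD, cut at about 13% in these data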;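 note: signal is the Cy5 over europium emission ratio at 671 and 618 nm; 0% = plate median of compound wells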
ASAP1 GAP conf: confirmation of human ASAP1 inhibitors | inhibition, % at 16.5 µM | ASAP1-stimulated Arf1 GTPase, GDP fluorescence polarization | AID 624431 | 37% of 620 active | shares compounds with ASAP1 GAP inh;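 active = mean inhibition over triplicates exceeds the hit threshold derived for the earlier primary screening run, cut at about 25% in these data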
* = called active by the depositor; / = no result shown.

SMILES	UHRF1 MBD2 ctr	ARFGAP1 inh	TDP2 inh	MBD2 DNA inh	ASAP1 GAP inh	LEDGF integ inh	ASAP1 GAP conf
O=[N+]([O-])c1cccc(-c2cc(-c3cc(Br)ccc3O)[nH]n2)c1	0	21	-12	5	25*	-4	17
CCOC(=O)Nc1ccc2c(c1)C(=NNC(N)=S)c1ccccc1-2	-4	8	6	0	27*	1	11
N#Cc1c(-c2cccc(Br)c2)cc(-c2cccnc2)nc1N	-2	-1	7	-3	28*	-1	24
NS(=O)(=O)c1cccc(C(=O)NC2CCSc3ccccc32)c1 (centres undefined)	0	1	-6	-2	2	2	/
COCc1ccc(C(=O)Nc2ccc(C(=O)O)cc2)o1	5	-11	-19	-4	3	4	/
COc1ccc(-n2nc(C(=O)NCC(=O)Nc3ccccn3)c3ccccc3c2=O)cc1Cl	-1	12	-3	-2	51*	-1	61*
CC(=O)Oc1ccc2ccccc2c1C(NC(=O)Cc1ccccc1)c1ccc(Cl)cc1 (centres undefined)	2	2	0	5	140*	1	6
CCCCNC(=O)C[C@H]1C(=O)N(Cc2ccc(OC)cc2)C2=CCCCC[C@@]21C(=O)OC	-1	/	-6	5	/	3	/
O=C(CSc1nnc(-c2ccncc2)n1-c1ccc(Br)cc1)c1ccccc1	0	/	-1	0	/	0	/
COC(=O)[C@]12C[C@H](CC(=O)NCCCN3CCCC3=O)C(=O)N(Cc3cccc4ccccc34)C1=C[C@H](COCc1ccccc1)O[C@@H]2C	-1	/	-5	-7	/	-1	/
COCc1cc(=O)n2[nH]c(N)nc2n1	4	-11	2	-3	5	-1	/
CCCC[C@H]1C2CC(OC(=O)Nc3ccccc3C)C(C2)[C@H]2CCCCN21 (some centres undefined)	1	/	7	4	/	-3	/
N=C1/C(=C/c2ccco2)C(=O)N=C2SC(CC(=O)N3CCCC3)=NN12	13	9	1	4	1	13	/
O=C(O)CC1(CC(=O)Nc2cc(F)ccc2Cl)CCCCC1	1	15	-3	2	25*	0	3
COC(=O)C1CN(Cc2cn(Cc3ccc(C)cc3)nn2)CCS(=O)(=O)N1Cc1ccccc1 (centres undefined)	11	/	-10	5	/	4	/
Clc1cc(Cl)cc(CNC2CCC23CCC(c2ccccc2)CC3)c1 (centres undefined)	-2	/	6	-5	/	1	/
O=C(N/N=C/C(Br)=C/c1ccccc1)c1ccc([N+](=O)[O-])cc1	-3	4	10	2	48*	4	78*
CCOC(=O)CN1C(=O)S/C(=C\c2ccc(-c3ccc(C(=O)O)c(Cl)c3)o2)C1=O	14	-4	2	4	-5	3	/
Cc1ccc(C=NNC(=O)c2cc(-c3cccnc3)nc3ccccc23)o1	-3	3	1	-4	25*	1	10
CCOC(=O)c1[nH]c(C)c(C(=O)Nc2ccc(C)c(C)c2)c1C	-10	-10	2	-1	26*	0	2
c1ccc(Nc2cccc(Nc3ccccc3)c2)cc1	2	23	1	5	4	0	/
CCCCc1ccc2nc(NC(=O)c3ccc(Br)o3)sc2c1	-2	/	-9	0	/	0	/
C/C(=N\Nc1ccc(Cl)c(C(=O)O)c1)c1cccs1	17	14	-23	2	1	3	/
Oc1oc(-c2ccccc2Br)nc1C=Nc1ccc(Br)cn1	1	8	5	-3	51*	2	110*
CCOc1ccc(Br)cc1S(=O)(=O)Nc1ccc(C(=O)OCC(=O)N(C)c2ccccc2)cc1	4	0	6	1	26*	-1	10
CCCCC(=O)Nc1cccc(C(=O)N/N=C/c2ccc(OC)cc2OC)c1	5	7	0	-2	26*	2	13
CCOc1ccc2[nH]c(C(=O)N/N=C/c3ccccc3OC)cc2c1	-2	10	-4	13	30*	4	28*
